# Assay results from article PMC9055608 (RSC Advances, 2020).
# Several values for one entry are separate records, joined by “and”; a condition that tells them apart may be missing. Equal entries are not always repeated.
# Columns and labels:
# SKMEL-28 = test: MTT cell proliferation assay, SKMEL-28; assay type: cell-based, human; conditions: Homo sapiens, SK-MEL-28, 72 h
# Procedure, shortened: (§1)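 ATCC lines grown in DMEM or RPMI-1640 with 10% heat-inactivated FBS and 1% penicillin/streptomycin at 37 °C, 5% CO2. Log-phase cells seeded at about 4000–5000/well and left to adhere 24 h. Sextuplicate wells, 72 h. MTT for 4 h, then DMSO and absorbance. IC50 taken from dose–response curves.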
# MCF-7 = test: MTT cell proliferation assay, MCF-7; assay type: cell-based, human; conditions: Homo sapiens, MCF7, 72 h
# Procedure, shortened: as §1
# SKOV3 = test: MTT cell proliferation assay, SKOV3; assay type: cell-based, human; conditions: Homo sapiens, SK-OV-3, 72 h
# Procedure, shortened: as §1
# [1] = Mouse weight during in vivo efficacy study; set-up: species or system nude mice; conditions: during the nine days of treatment
# MCF-7 xenograft tumour [2] = test: Drug efficacy in vivo, MCF-7 breast cancer model; set-up: species or system nude mice
# A375 = test: MTT cell proliferation assay, A375; assay type: cell-based, human; conditions: Homo sapiens, A-375, 72 h
# Procedure, shortened: as §1
# [3] = test system: LO2 human normal liver cells; test: MTT assay, cytotoxicity against normal cell line LO2; assay type: cell-based
# Procedure, shortened: (§2)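 Cells seeded at about 4000–5000/well and allowed 24 h to adhere. MTT for 4 h, formazan dissolved in DMSO, absorbance read, and inhibition rate per concentration reported.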
# MCF-7 xenograft tumour [4] = test: Pathological tissue sections; assay type: in vivo, nude mice
# Procedure, shortened: (§3)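 Tumour-bearing nude mice were anaesthetised and killed after the 9-day dosing. Heart, liver, spleen, lung, kidney, brain and tumour were fixed in 10% formalin, embedded in paraffin, cut into 4 μm sections and stained with haematoxylin–eosin.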
# Calu-3 = test: MTT cell proliferation assay, Calu-3; assay type: cell-based, human; conditions: Homo sapiens, Calu-3, 72 h
# Procedure, shortened: as §1
# in vivo = assay type: in vivo, rats
# [5] = Biochemical indexes in serum and plasma; assay type: in vivo, mice; conditions: for BUN mean ± SD: plasma; for BUN mean ± SD / ALT mean ± SD / AST mean ± SD / CRE mean ± SD: DHDK micelles every day for 9 days; for ALT mean ± SD / AST mean ± SD / CRE mean ± SD: serum
# Procedure, shortened: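 Female mice were split into four groups (n = 6) and injected daily for 9 days with test-compound micelles, following the dosing regimen of the xenograft study. Animals were killed on the last dosing day. Kits measured AST, ALT and creatinine in serum, and urea nitrogen in plasma.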
# [6] = test system: BEAS-2B human normal lung epithelial cell; test: MTT assay, cytotoxicity against normal cell line BEAS-2B; assay type: cell-based
# Procedure, shortened: as §2
# cancer cell lines = test: MTT assay, cancer cell lines; assay type: cell-based; conditions: Homo sapiens, read-out: IC50 of other tumour cells
# Procedure, shortened: as §1
# [7] = Pathological tissue sections; assay type: in vivo, nude mice; conditions: tissues exposed to different dosages; end of 9 day treatment; HE staining
# Procedure, shortened: as §3
# MDA-MB231 = test: MTT cell proliferation assay, MDA-MB231; assay type: cell-based, human; conditions: Homo sapiens, MDA-MB-231, 72 h
# Procedure, shortened: as §1
# DU-145 = test: MTT cell proliferation assay, DU-145; assay type: cell-based, human; conditions: Homo sapiens, DU-145, 72 h
# Procedure, shortened: as §1
# [8] = test system: normal cell lines (LO2, GES-1, BEAS-2B); test: MTT assay, normal cell lines; assay type: cell-based, human; conditions: all DHDK concentrations
# Procedure, shortened: as §2
# N87 = test: MTT cell proliferation assay, N87; assay type: cell-based, human; conditions: Homo sapiens, 72 h
# Procedure, shortened: as §1
# Tissue distribution = assay type: in vivo, SD rats; conditions: for CL / AUC(0-inf): rat; for CL: tail vein injection of DHDK solution; for AUC(0-inf): iv, 14 mg/kg
# Procedure, shortened: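 SD rats (12 male, 12 female), fasted 12 h, received an intravenous dose of 14 mg kg−1 test-compound micelles. Six rats were killed at each of 0.25, 1, 4 and 24 h. Heart, liver, spleen, lung and kidney were rinsed in ice-cold saline, weighed, homogenised and stored at −80 °C. Samples were extracted with MTBE using curcumin internal standard. Analysis was by C18 LC-ESI-MS/MS (formic acid/acetonitrile gradient, MRM m/z 294.98→106.67).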
# A-549 = test: MTT cell proliferation assay, A-549; assay type: cell-based, human; conditions: Homo sapiens, A549, 72 h
# Procedure, shortened: as §1
# SKBR3 = test: MTT cell proliferation assay, SKBR3; assay type: cell-based, human; conditions: Homo sapiens, SK-BR-3, 72 h
# Procedure, shortened: as §1
# [9] = test system: GES-1 human normal gastric epithelial cells; test: MTT assay, cytotoxicity against normal cell line GES-1; assay type: cell-based; conditions: for OD value (mean ± SD): GES-1
# Procedure, shortened: as §2
# MDA-MB453 = test: MTT cell proliferation assay, MDA-MB453; assay type: cell-based, human; conditions: Homo sapiens, MDA-MB-453, 72 h
# Procedure, shortened: as §1
# HT-29 = test: MTT cell proliferation assay, HT-29; assay type: cell-based, human; conditions: Homo sapiens, HT-29, 72 h
# Procedure, shortened: as §1
# [10] = Homo sapiens, GES1, read-out: Inhibition rate
smiles,measurement,setting,value
"O=C(/C=C/CCc1ccc(O)cc1)/C=C/c1ccc(O)cc1 [DHDK, (1E,4E)-1,7-Bis(4-hydroxyphenyl)hepta-1,4-dien-3-one]",IC50,SKMEL-28,9.26 ± 0.57 µM
same,IC50,MCF-7,9.09 ± 0.46 µM
same,IC50,SKOV3,9.59 ± 0.44 µM
same,mouse weight course (in words),[1],stable weight
same,tumour inhibition rate of DHDK high-dose group as share of the cisplatin group,MCF-7 xenograft tumour [2]; DHDK 40 mg kg^−1 vs cisplatin 5 mg kg^−1,74.6%
same,Tumour weight (mean),"MCF-7 xenograft tumour [2]; group B, low-dose, DHDK micelles 10 mg kg^−1 every day for 9 days",597.04 ± 38.19
same,Tumour weight (mean),"MCF-7 xenograft tumour [2]; group C, medium-dose, DHDK micelles 20 mg kg^−1 every day for 9 days",540.53 ± 63.76
same,Tumour weight (mean),"MCF-7 xenograft tumour [2]; group D, high-dose, DHDK micelles 40 mg kg^−1 every day for 9 days",435.13 ± 140.10
same,Inhibition rate (IR) determined as tumour weight,"MCF-7 xenograft tumour [2]; high-dose, DHDK 40 mg kg^−1 every day for 9 days",47.85%
same,Inhibition rate (IR) determined as tumour weight,"MCF-7 xenograft tumour [2]; low-dose, DHDK 10 mg kg^−1 every day for 9 days",28.44%
same,Inhibition rate (IR) determined as tumour weight,"MCF-7 xenograft tumour [2]; medium-dose, DHDK 20 mg kg^−1 every day for 9 days",35.22%
same,IC50,A375,6.64 ± 0.4 µM
same,inhibition at 0.14 µM,"[3]; Homo sapiens, read-out: Inhibition rate, LO2, DHDK 0.14 μmol·L^−1",1.36%
same,inhibition at 0.42 µM,"[3]; Homo sapiens, read-out: Inhibition rate, LO2, DHDK 0.42 μmol·L^−1",1.51%
same,inhibition at 1.26 µM,"[3]; Homo sapiens, read-out: Inhibition rate, LO2, DHDK 1.26 μmol·L^−1",1.87%
same,inhibition at 3.8 µM,"[3]; Homo sapiens, read-out: Inhibition rate, LO2, DHDK 3.8 μmol·L^−1",2.08%
same,inhibition at 11.3 µM,"[3]; Homo sapiens, read-out: Inhibition rate, LO2, DHDK 11.3 μmol·L^−1",2.57%
same,OD value (mean ± SD),"[3]; LO2, DHDK 0.14 μmol·L^−1",0.69 ± 0.013
same,OD value (mean ± SD),"[3]; LO2, DHDK 0.42 μmol·L^−1",0.68 ± 0.039
same,OD value (mean ± SD),"[3]; LO2, DHDK 1.26 μmol·L^−1",0.68 ± 0.022
same,OD value (mean ± SD),"[3]; LO2, DHDK 3.8 μmol·L^−1",0.68 ± 0.031
same,OD value (mean ± SD),"[3]; LO2, DHDK 11.3 μmol·L^−1",0.68 ± 0.0066
same,Inhibition rate,"[3]; LO2, DHDK 34.0 μmol·L^−1",4.17%
same,OD value (mean ± SD),"[3]; LO2, DHDK 34.0 μmol·L^−1",0.67 ± 0.025
same,tumour histopathology,"MCF-7 xenograft tumour [4]; high-dose group, DHDK 40 mg kg^−1",A large amount of tumour necrosis with nuclear envelope breakdown and dissolved nucleus
same,tumour histopathology,"MCF-7 xenograft tumour [4]; low-dose group, DHDK 10 mg kg^−1",A small amount of punctate nucleolysis and a low degree of necrosis
same,tumour histopathology,"MCF-7 xenograft tumour [4]; medium-dose group, DHDK 20 mg kg^−1",point necrosis and dissolved nucleus
same,IC50,Calu-3,6.65 ± 0.42 µM
same,AUC(0–t) of DHDK high-dose group as share of cisplatin group,"in vivo; after dose conversion, DHDK 40 mg kg^−1 vs cisplatin 5 mg kg^−1",7.3%
same,AUC(0-inf),"in vivo; rat, in vivo, iv, 14 mg/kg",534 ng·h/mL
same,AUC(0-t),"in vivo; rat, in vivo, iv, 14 mg/kg",459 ng·h/mL
same,half-life,"in vivo; rat, in vivo, iv, 14 mg/kg",1.79 h
same,V 1,"in vivo; rat, tail vein injection 14 mg kg^−1 DHDK solution",0.037 L/kg
same,t 1/2α,"in vivo; rat, tail vein injection 14 mg kg^−1 DHDK solution, two-compartmental analysis",3.84 min
same,"liver and kidney toxicity (from BUN, CRE, AST, ALT)",[5]; all administration groups vs blank group,no potential liver and kidney toxicity
same,BUN mean ± SD,[5]; high dose group,9.86 ± 0.33 mmol/L
same,BUN mean ± SD,[5]; low dose group,10.16 ± 1.35 mmol/L
same,BUN mean ± SD,[5]; medium dose group,9.74 ± 0.47 mmol/L
same,ALT mean ± SD,[5]; high dose group,38.41 ± 0.67 U L^−1
same,AST mean ± SD,[5]; high dose group,52.98 ± 3.07 U L^−1
same,CRE mean ± SD,[5]; high dose group,82.97 ± 2.97 µmol/L
same,ALT mean ± SD,[5]; low dose group,39.18 ± 0.81 U L^−1
same,AST mean ± SD,[5]; low dose group,50.90 ± 3.04 U L^−1
same,CRE mean ± SD,[5]; low dose group,78.85 ± 3.90 µmol/L
same,ALT mean ± SD,[5]; medium dose group,39.70 ± 2.75 U L^−1
same,AST mean ± SD,[5]; medium dose group,50.93 ± 0.81 U L^−1
same,CRE mean ± SD,[5]; medium dose group,87.97 ± 7.63 µmol/L
same,Inhibition rate,[6]; DHDK 0.14 μmol·L^−1,0.059%
same,OD value (mean ± SD),[6]; DHDK 0.14 μmol·L^−1,0.66 ± 0.0017
same,OD value (mean ± SD),[6]; DHDK 0.42 μmol·L^−1,0.66 ± 0.0028
same,OD value (mean ± SD),[6]; DHDK 1.26 μmol·L^−1,0.66 ± 0.0027
same,OD value (mean ± SD),[6]; DHDK 3.8 μmol·L^−1,0.66 ± 0.0010
same,OD value (mean ± SD),[6]; DHDK 11.3 μmol·L^−1,0.64 ± 0.0028
same,OD value (mean ± SD),[6]; DHDK 34.0 μmol·L^−1,0.63 ± 0.0030
same,inhibition at 0.42 µM,"[6]; Homo sapiens, read-out: Inhibition rate, BEAS-2B, DHDK 0.42 μmol·L^−1",0.5%
same,inhibition at 1.26 µM,"[6]; Homo sapiens, read-out: Inhibition rate, BEAS-2B, DHDK 1.26 μmol·L^−1",0.83%
same,inhibition at 3.8 µM,"[6]; Homo sapiens, read-out: Inhibition rate, BEAS-2B, DHDK 3.8 μmol·L^−1",0.86%
same,inhibition at 11.3 µM,"[6]; Homo sapiens, read-out: Inhibition rate, BEAS-2B, DHDK 11.3 μmol·L^−1",3.1%
same,inhibition at 34 µM,"[6]; Homo sapiens, read-out: Inhibition rate, BEAS-2B, DHDK 34.0 μmol·L^−1",4.82%
same,IC50,cancer cell lines,< 11 µM and < 3.25 µg/mL
same,toxicity in tissue slices,[7],No toxicity was observed
same,IC50,MDA-MB231,4.49 µM
same,IC50,DU-145,4.62 ± 0.22 µM
same,inhibition rate of each group on normal cells,[8],less than 5%
same,IC50,N87,10.8 ± 0.5 µM
same,CL,Tissue distribution; Heart,50.93 ± 26.52 L·kg/h
same,CL,Tissue distribution; Kidney,244.93 ± 9.95 L·kg/h
same,CL,Tissue distribution; Liver,5.846 ± 1.02 L·kg/h
same,CL,Tissue distribution; Lung,8.89 ± 1.97 L·kg/h
same,CL,Tissue distribution; Spleen,81.66 ± 45.73 L·kg/h
same,AUC(0-inf),"Tissue distribution; Sprague-Dawley (SD), kidney",57.2 ± 32.3 ng·h/mL
same,AUC(0-inf),"Tissue distribution; Sprague-Dawley (SD), lung",1630 ± 299 ng·h/mL
same,AUC(0-inf),"Tissue distribution; Sprague-Dawley (SD), spleen",207 ± 84.3 ng·h/mL
same,AUC(0-inf),"Tissue distribution; both, SD, heart",414 ± 364 ng·h/mL
same,AUC(0-inf),"Tissue distribution; both, SD, liver",2450 ± 425 ng·h/mL
same,order of DHDK concentration in different tissues,"Tissue distribution; rats, 14 mg kg^−1 tail vein",lung > liver > heart > kidney > spleen
same,order of clearance rates in tissues,"Tissue distribution; rats, 14 mg kg^−1 tail vein",kidney > spleen > heart > lung > liver
same,IC50,A-549,8.01 ± 0.44 µM
same,IC50,SKBR3,1.71 ± 0.1 µM
same,OD value (mean ± SD),[9]; DHDK 0.14 μmol·L^−1,0.71 ± 0.0031
same,OD value (mean ± SD),[9]; DHDK 0.42 μmol·L^−1,0.71 ± 0.0098
same,OD value (mean ± SD),[9]; DHDK 1.26 μmol·L^−1,0.71 ± 0.0051
same,OD value (mean ± SD),[9]; DHDK 3.8 μmol·L^−1,0.70 ± 0.0035
same,OD value (mean ± SD),[9]; DHDK 11.3 μmol·L^−1,0.69 ± 0.0097
same,OD value (mean ± SD),[9]; DHDK 34.0 μmol·L^−1,0.68 ± 0.0075
same,inhibition at 0.14 µM,[9]; [10],0.17%
same,inhibition at 0.42 µM,[9]; [10],0.53%
same,inhibition at 1.26 µM,[9]; [10],1.06%
same,inhibition at 3.8 µM,[9]; [10],1.35%
same,inhibition at 11.3 µM,[9]; [10],3.53%
same,inhibition at 34 µM,[9]; [10],4.85%
same,IC50,MDA-MB453,10.4 ± 0.92 µM
same,IC50,HT-29,4.79 ± 0.54 µM
